Hits are enriched below; roughly 1.5% of the tested compounds scored in any of these assays.
CHT PAM – allosterically activates the human high affinity choline transporter | Q9GZV3 | CHT-expressing cells, membrane potential dye, choline EC20; stronger effect = higher value; LV-AA mutant CHT in HEK293 cells | B-score at 10 µM | 310,000 tested, 0.49% active | AID 488977;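 active means initial fluorescence not abnormally high and integrated response B-score, plate-corrected, over 3 SD above library mean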
Target sequence (Q9GZV3 whole entry, looked up): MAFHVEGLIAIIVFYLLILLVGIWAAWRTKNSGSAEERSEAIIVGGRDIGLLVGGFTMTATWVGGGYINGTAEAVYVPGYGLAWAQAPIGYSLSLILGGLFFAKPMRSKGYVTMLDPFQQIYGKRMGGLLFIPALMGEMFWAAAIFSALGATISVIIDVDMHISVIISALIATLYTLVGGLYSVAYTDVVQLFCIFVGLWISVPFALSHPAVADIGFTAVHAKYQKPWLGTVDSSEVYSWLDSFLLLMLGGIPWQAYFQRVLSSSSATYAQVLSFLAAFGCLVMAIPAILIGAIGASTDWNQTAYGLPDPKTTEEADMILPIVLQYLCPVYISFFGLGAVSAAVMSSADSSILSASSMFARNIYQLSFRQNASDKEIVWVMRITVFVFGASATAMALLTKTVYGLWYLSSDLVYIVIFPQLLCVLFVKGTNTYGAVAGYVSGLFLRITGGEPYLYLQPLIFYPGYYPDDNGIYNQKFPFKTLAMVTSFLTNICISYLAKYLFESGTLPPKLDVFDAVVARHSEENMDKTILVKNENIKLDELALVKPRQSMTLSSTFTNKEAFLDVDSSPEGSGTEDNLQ
T cell modulator – modulates CD8 T cell binding to vesicles. 2C CD8+ T cell-vesicle binding, flow cytometry; stronger effect = lower value. AID 2052. response (vesicle binding), % at 7 µM. 330,000 tested, 0.068% active;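 active means response, share of CD8 T cells binding vesicles, and their 90th percentile fluorescence all below set limits, cut at about 80% in these data, passing the limit was not always enough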;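 further: values below 100% mean blocked vesicle binding to the CD8+ T cells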
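Assay system – 2C mouse CD8+ T cells · Also added – QL9-loaded Drosophila micro-vesicles · Timing – Cell–vesicle co-incubation 1.5 h at 37 °C, staining 20 min on ice · Signal – flow cytometry of vesicle-bound cells · Measure – percent CD8+ FL2 mean versus row control · Controls – Peptide-free naked vesicles (low) and QL9 vesicles with 0.7% DMSO vehicle (high)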
VLA-4 inh – inhibition in a human VLA-4 binding assay. 330,000 tested, 0.2% active. AID 2557. P13612. VLA-4 expressing cells, ligand binding flow cytometry. inhibition, % (about 7 µM as worked out from the volumes in the protocol); in the data active means inhibition above about 50%
CHT block – human CHT choline transport inhibition. Q9GZV3. CHT-expressing cells, membrane potential dye, choline response; stronger effect = lower value. B-score at 10 µM. 310,000 tested, 0.86% active. AID 488975;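 active means B-score over 3 SD under the library average, and starting fluorescence ratio not unusually high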;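 further: choline stimulus applied at its EC90 after an EC20 pre-addition; B-score computed on integrated fluorescence ratio after choline addition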
CHT act confirm – human CHT activation, confirmatory screen; activation, % at 10 µM; AID 504833; shares compounds with CHT PAM; 2,500 tested, 91% active; CHT-expressing cells, membrane potential dye fluorescence (FDSS); % of choline EC20–EC90 response window; HEK293 expressing CHT LV-AA mutant; choline added at its EC20;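 active means primary screen active, with duplicate mean activation above negative control mean plus 3 SD, cut at about 11% in these data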
HEK293 MP dye – CHT activator counter-screen hit in parental HEK293 cells; shares compounds with CHT PAM; ratio readout change at 10 µM, hits read low; membrane potential dye fluorescence (FDSS); measured after EC20 choline addition; 2,500 tested, 62% active;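 active means duplicate-averaged ratio beyond 3 SD from buffer wells, up or down, though filed actives are nearly all decreases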
Each line names hits and unclear results; the compound was inactive in the other large screens (follow-up assays come after a bar, where shown); ! = not active in a repeat.

CCN(CC)C(=O)Cn1ncc2c1-c1ccccc1OC2	none
Nc1c(C(=O)NCc2ccc3c(c2)OCO3)c2nc3ccccc3nc2n1CCCN1CCOCC1	CHT PAM 7.4 | CHT act confirm 12 | HEK293 MP dye inactive
COc1ccc(C)cc1NC(=O)CNC(c1ccccc1)c1ccc(C)cc1 (centres undefined)	none
Cc1cnccc1CNC(=O)CC1C(=O)NCCN1CC(C)(C)C (centres undefined)	none
Cc1ccc(S(=O)(=O)N2CCN(C(=O)CN3CCCSc4ccccc43)CC2)cc1	none (no result: CHT PAM, CHT block)
CCC(Oc1ccc(Br)cc1Cl)C(=O)Nc1nnc(C2CC2)s1 (centres undefined)	none
O=c1c2ccccc2n(CC(O)CN2CCCCC2)c2ccccc12 (centres undefined)	CHT PAM 6.3 | CHT act confirm 44 | HEK293 MP dye -39
CN1CCc2c(sc(NC(=O)c3cc(Cl)sc3Cl)c2C(N)=O)C1	none | CHT act confirm 22 | HEK293 MP dye inactive
CC(=O)c1ccc(OCCCC(=O)NCCc2ccc(C(F)(F)F)cc2)cc1	none
Brc1ccc2nc(-c3cccs3)c(NCC3CCCO3)n2c1 (centres undefined)	CHT PAM 6.7 | CHT act confirm inactive | HEK293 MP dye inactive
CCN1CCN(c2nc3c(C)cccn3c(=O)c2/C=C(\C#N)C(=O)NC)CC1	CHT PAM 9.1 | CHT act confirm 47 | HEK293 MP dye -45
Cc1ccc(C)c(NS(=O)(=O)c2cc(C(N)=O)ccc2C)c1	none
CCCCn1c(N)c(N(CCC(C)C)C(=O)C2CCCN(C(=O)c3ccc(Cl)cc3)C2)c(=O)[nH]c1=O (centres undefined)	CHT PAM 8.8 | CHT act confirm 12 | HEK293 MP dye inactive
CCN1CCc2c(sc(NC(=O)c3ccc(S(=O)(=O)N(C)CC4CCCO4)cc3)c2C(N)=O)C1 (centres undefined)	none | CHT act confirm 69 | HEK293 MP dye -38
CC(=O)NCCOc1nc(N2CCCCC2)nc(N2CCCCC2)n1	none
COc1ccccc1C(c1nnnn1Cc1ccccc1)N1CCN(C2CCCC2)CC1 (centres undefined)	none
CCc1ccccc1NC(=O)CN1CCN(CC(=O)NCc2ccc(Cl)cc2)CC1	none (no result: CHT PAM, CHT block)
COC(=O)CNC(c1ccccc1)c1cc(C)ccc1NC(=O)c1cccc(Cl)c1 (centres undefined)	CHT PAM 6.9 | CHT act confirm 43 | HEK293 MP dye inactive
CCCc1cc(=O)oc2cc(OCC(=O)NCCCn3ccnc3)ccc12	none | CHT act confirm 52 | HEK293 MP dye -31
O=C(c1ccco1)n1c(=S)nc2ccccn21	none | CHT act confirm 34 | HEK293 MP dye -24
COc1c(N2CCN(C(=S)Nc3ccc(F)cc3)C(C)C2)c(F)cc2c(=O)c(C(=O)O)cn(C3CC3)c12 (centres undefined)	none
CN1C(=O)C(CC(=O)NCCc2ccccc2)N(NC(=O)c2cccc(F)c2)C1=S (centres undefined)	none
CN1CCN(C(=O)c2cc(Cl)ccc2Cl)CC1	none
COC(=O)c1ccc(C)c(NS(=O)(=O)c2ccc(OC)cc2)c1	CHT PAM 8.1 | CHT act confirm 48 | HEK293 MP dye inactive
N=c1n(CCO)c2ccccc2n1CCN1CCCCC1	none | CHT act confirm 35 | HEK293 MP dye -34
CC(=O)N/C(=C\c1ccccc1)C(=O)OC(C)C(=O)NCc1ccccc1 (centres undefined)	none
O=C(/C(C=Nc1ccc(F)cc1)=C(/O)c1ccco1)C(F)(F)F	none
Cc1c(C(=O)N(C)C(C)c2ccccn2)oc2c(F)cccc12 (centres undefined)	none
Cc1ccc(NC(=O)C2CSC3(C)CCC(=O)N23)cc1S(=O)(=O)N1CCOCC1 (centres undefined)	none (no result: CHT PAM, CHT block)
CC(C)NC(=O)CN1C(=O)c2cccc3cccc1c23	none
CN1CCc2c(sc(NC(=O)c3ccc(S(=O)(=O)N4CCOCC4)cc3)c2C(N)=O)C1	CHT PAM 6.6 | CHT act confirm 67 | HEK293 MP dye -63
O=C(c1ccccn1)N1CCCC(N2CCN(c3cccc(C(F)(F)F)c3)CC2)C1 (centres undefined)	none
COc1ccccc1C1CC(c2ccc(Cl)cc2)Nc2ncnn21 (centres undefined)	none | CHT act confirm 30 | HEK293 MP dye inactive
COc1cc(C(=O)OCCN2CCOCC2)cc(OC)c1OC	none
COC(=O)c1nnn(-c2nc(N3CCOCC3)nc(N3CCOCC3)n2)c1C	CHT PAM 7.8 | CHT act confirm 33 | HEK293 MP dye -40
